# Reference: ChEMBL document CHEMBL4177662, “Phosphamide-containing diphenylpyrimidine analogues (PA-DPPYs) as potent focal adhesion kinase (FAK) inhibitors with enhanced activity against pancreatic cancer cell lines” (Bioorg Med Chem, 2017)
# What was measured:
# [1] = biological target: Tyrosine-protein kinase receptor UFO (Homo sapiens) (UniProt P30530); assay: Inhibition of GST-tagged human AXL (473 end residues) at 100 nM relative to control
# Outline: (§1)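 SelectScreen biochemical kinase profiling service; percent inhibition of each kinase at a single compound concentration of 100 nM.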
# [2] = tested on: ASPC1; assay: Antiproliferative activity against human Aspc-1 cells assessed as cell viability at 8 uM after 72 hrs by MTT assay (reference value: 97%); format: functional; details: ASPC1, 72 h, read-out: Activity
# [3] = tested on: ASPC1; assay: Cell cycle arrest in human Aspc-1 cells assessed as accumulation at G0/G1 phase at 5 uM after 72 hrs by propidium iodide staining-based flow cytometry (reference value: 39.41%); format: functional
# [4] = tested on: ASPC1; assay: Induction of apoptosis in human Aspc-1 cells assessed as early apoptotic cells at 10 uM after 72 hrs by Annexin V-FITC/propidium iodide staining-based flow cytometry (reference value: 0%); format: functional
# Outline: (§2)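 AsPC-1 cells (3 to 5×10^5 per well) were treated with DMSO solvent control or compound for 72 h in medium with 5% FBS. Cells were then stained with Annexin V-FITC and propidium iodide and analysed by flow cytometry. One representative experiment shown.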
# [5] = biological target: Epidermal growth factor receptor (Homo sapiens) (UniProt P00533); assay: Inhibition of recombinant GST-tagged human EGFR cytoplasmic domain (668 to 1210 residues) expressed in baculovirus expression system at 100 nM relative to control
# Outline: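 Part of a small kinase-panel profile run by an outsourced biochemical profiling service. The test compound was given at a single concentration of 100 nM, and activity was reported as percent inhibition rate.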
# [6] = tested on: PANC-1 (human); assay: Antiproliferative activity against human PANC-1 cells assessed as cell viability at 4 uM after 48 hrs by MTT assay (reference value: 98.8%); details: PANC-1, 48 h
# [7] = tested on: ASPC1; assay: Cell cycle arrest in human Aspc-1 cells assessed as accumulation at S phase at 5 uM after 72 hrs by propidium iodide staining-based flow cytometry (reference value: 59.70%); format: functional
# [8] = tested on: BXPC-3; assay: Antiproliferative activity against human BxPC3 cells assessed as cell viability at 4 uM after 24 hrs by MTT assay (reference value: 100%); format: functional; details: BXPC-3, 24 h, read-out: Activity
# [9] = tested on: PANC-1 (human); assay: Antiproliferative activity against human PANC-1 cells assessed as cell viability at 8 uM after 72 hrs by MTT assay (reference value: 97%); details: PANC-1, 72 h
# [10] = tested on: ASPC1; assay: Antiproliferative activity against human Aspc-1 cells assessed as cell viability at 0.5 uM after 72 hrs by MTT assay (reference value: 97%); format: functional; details: ASPC1, 72 h, read-out: Activity
# [11] = tested on: PANC-1 (human); assay: Antiproliferative activity against human PANC-1 cells assessed as cell viability at 8 uM after 24 hrs by MTT assay (reference value: 100%); details: PANC-1, 24 h
# [12] = tested on: BXPC-3; assay: Antiproliferative activity against human BxPC3 cells after 72 hrs by MTT assay; format: functional, cell-based; details: BXPC-3, 72 h
# Outline: (§3)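 Cells grown in DMEM with 10% FBS and 1% penicillin-streptomycin at 37 °C, 5% CO2. Seeded at 4,000 to 5,000 cells/well, cultured one day, then exposed to compounds for 72 h at 1.25 to 40 μmol/L, five replicates per concentration. MTT absorbance read at 570 nm. IC50 from five-point dose-response curves; mean of at least three separate experiments.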
# [13] = tested on: ASPC1; assay: Antiproliferative activity against human Aspc-1 cells assessed as cell viability at 4 uM after 72 hrs by MTT assay (reference value: 97%); format: functional; details: ASPC1, 72 h, read-out: Activity
# [14] = tested on: ASPC1; assay: Cell cycle arrest in human Aspc-1 cells assessed as accumulation at G2/M phase at 2.5 uM after 72 hrs by propidium iodide staining-based flow cytometry (reference value: 0.89%); format: functional
# [15] = biological target: Tyrosine-protein kinase BTK (Homo sapiens) (UniProt Q06187); assay: Inhibition of recombinant full length His-tagged human BTK cytoplasmic domain expressed in baculovirus expression system at 100 nM relative to control
# Outline: (§4)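 Percent inhibition of kinase activity at a single 100 nM test concentration, from an outsourced biochemical profiling screen.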
# [16] = biological target: Protein-tyrosine kinase 2-beta (Homo sapiens) (UniProt Q14289); assay: Inhibition of recombinant full length GST-tagged human PYK2 cytoplasmic domain expressed in baculovirus expression system at 100 nM relative to control; outline: as §1
# [17] = tested on: ASPC1; assay: Induction of apoptosis in human Aspc-1 cells assessed as early apoptotic cells at 2.5 uM after 72 hrs by Annexin V-FITC/propidium iodide staining-based flow cytometry (reference value: 0%); format: functional; outline: as §2
# [18] = tested on: ASPC1; assay: Antiproliferative activity against human Aspc-1 cells assessed as cell viability at 0.5 uM after 48 hrs by MTT assay (reference value: 98.1%); format: functional; details: ASPC1, 48 h, read-out: Activity
# [19] = tested on: ASPC1; assay: Induction of apoptosis in human Aspc-1 cells assessed as late apoptotic cells at 5 uM after 72 hrs by Annexin V-FITC/propidium iodide staining-based flow cytometry (reference value: 0%); format: functional; outline: as §2
# [20] = biological target: T1, Aurora kinase A (Homo sapiens) (UniProt O14965); assay: Inhibition of recombinant full length His-tagged human Aurora A expressed in baculovirus expression system at 100 nM relative to control; outline: as §4
# T1 sequence (whole entry): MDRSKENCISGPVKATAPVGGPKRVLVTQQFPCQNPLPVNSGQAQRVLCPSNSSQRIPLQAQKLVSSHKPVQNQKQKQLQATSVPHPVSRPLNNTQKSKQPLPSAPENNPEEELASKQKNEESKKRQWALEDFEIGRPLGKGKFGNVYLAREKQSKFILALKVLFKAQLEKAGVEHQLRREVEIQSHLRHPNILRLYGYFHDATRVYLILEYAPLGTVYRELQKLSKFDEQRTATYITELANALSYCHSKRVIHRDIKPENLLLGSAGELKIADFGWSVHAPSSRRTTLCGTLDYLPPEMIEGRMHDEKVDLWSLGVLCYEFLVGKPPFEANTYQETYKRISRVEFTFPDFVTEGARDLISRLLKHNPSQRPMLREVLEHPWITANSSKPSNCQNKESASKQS
# [21] = tested on: ASPC1; assay: Induction of apoptosis in human Aspc-1 cells assessed as necrotic cells at 5 uM after 72 hrs by Annexin V-FITC/propidium iodide staining-based flow cytometry (reference value: 0%); format: functional; outline: as §2
# [22] = biological target: Focal adhesion kinase 1 (Homo sapiens, UniProt Q05397); assay: Inhibition of recombinant full length GST-tagged human FAK expressed in baculovirus expression system at 100 nM relative to control; outline: as §1
# [23] = tested on: ASPC1; assay: Cell cycle arrest in human Aspc-1 cells assessed as accumulation at G2/M phase at 1 uM after 72 hrs by propidium iodide staining-based flow cytometry (reference value: 0.89%); format: functional
# [24] = tested on: ASPC1; assay: Induction of apoptosis in human Aspc-1 cells assessed as late apoptotic cells at 2.5 uM after 72 hrs by Annexin V-FITC/propidium iodide staining-based flow cytometry (reference value: 0%); format: functional; outline: as §2
# [25] = tested on: ASPC1; assay: Antiproliferative activity against human Aspc-1 cells assessed as cell viability at 4 uM after 48 hrs by MTT assay (reference value: 98.1%); format: functional; details: ASPC1, 48 h, read-out: Activity
# [26] = tested on: ASPC1; assay: Antiproliferative activity against human Aspc-1 cells after 72 hrs by MTT assay; format: functional, cell-based; details: ASPC1, 72 h; outline: as §3
# Chain of Epidermal growth factor receptor (Homo sapiens) (P00533 whole entry, the tested form may be a part): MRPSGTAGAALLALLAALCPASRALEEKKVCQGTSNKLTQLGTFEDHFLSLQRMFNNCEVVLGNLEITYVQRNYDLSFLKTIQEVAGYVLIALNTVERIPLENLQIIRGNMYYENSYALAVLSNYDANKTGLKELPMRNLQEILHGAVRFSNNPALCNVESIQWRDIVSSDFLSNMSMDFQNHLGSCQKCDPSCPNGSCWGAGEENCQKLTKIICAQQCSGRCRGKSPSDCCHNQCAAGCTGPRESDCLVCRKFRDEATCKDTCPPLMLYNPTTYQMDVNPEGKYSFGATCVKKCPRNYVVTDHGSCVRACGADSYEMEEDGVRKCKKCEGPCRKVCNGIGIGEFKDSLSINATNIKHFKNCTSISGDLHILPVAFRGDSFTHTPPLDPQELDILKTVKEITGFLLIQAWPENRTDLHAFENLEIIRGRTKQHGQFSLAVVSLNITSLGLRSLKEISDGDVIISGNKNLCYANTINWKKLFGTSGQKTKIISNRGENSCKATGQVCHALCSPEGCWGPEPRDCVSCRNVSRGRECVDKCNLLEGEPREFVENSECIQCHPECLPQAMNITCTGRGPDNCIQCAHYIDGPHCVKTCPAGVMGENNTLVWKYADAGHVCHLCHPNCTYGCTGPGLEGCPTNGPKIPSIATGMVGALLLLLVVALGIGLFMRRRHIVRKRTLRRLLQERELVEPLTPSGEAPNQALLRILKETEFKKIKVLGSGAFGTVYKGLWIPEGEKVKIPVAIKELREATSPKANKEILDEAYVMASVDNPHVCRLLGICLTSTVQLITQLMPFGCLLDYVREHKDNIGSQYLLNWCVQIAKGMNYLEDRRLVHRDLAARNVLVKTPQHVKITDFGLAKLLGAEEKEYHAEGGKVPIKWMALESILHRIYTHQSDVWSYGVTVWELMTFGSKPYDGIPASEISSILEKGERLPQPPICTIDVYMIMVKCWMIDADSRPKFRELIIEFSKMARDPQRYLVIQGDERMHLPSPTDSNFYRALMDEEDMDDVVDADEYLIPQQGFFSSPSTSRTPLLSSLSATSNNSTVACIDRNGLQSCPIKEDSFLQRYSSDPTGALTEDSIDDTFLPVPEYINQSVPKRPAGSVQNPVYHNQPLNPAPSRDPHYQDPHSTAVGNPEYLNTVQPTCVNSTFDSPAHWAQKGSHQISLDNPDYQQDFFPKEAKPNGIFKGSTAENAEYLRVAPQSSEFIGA
# Chain of Focal adhesion kinase 1 (Q05397 2-1052 limits assumed): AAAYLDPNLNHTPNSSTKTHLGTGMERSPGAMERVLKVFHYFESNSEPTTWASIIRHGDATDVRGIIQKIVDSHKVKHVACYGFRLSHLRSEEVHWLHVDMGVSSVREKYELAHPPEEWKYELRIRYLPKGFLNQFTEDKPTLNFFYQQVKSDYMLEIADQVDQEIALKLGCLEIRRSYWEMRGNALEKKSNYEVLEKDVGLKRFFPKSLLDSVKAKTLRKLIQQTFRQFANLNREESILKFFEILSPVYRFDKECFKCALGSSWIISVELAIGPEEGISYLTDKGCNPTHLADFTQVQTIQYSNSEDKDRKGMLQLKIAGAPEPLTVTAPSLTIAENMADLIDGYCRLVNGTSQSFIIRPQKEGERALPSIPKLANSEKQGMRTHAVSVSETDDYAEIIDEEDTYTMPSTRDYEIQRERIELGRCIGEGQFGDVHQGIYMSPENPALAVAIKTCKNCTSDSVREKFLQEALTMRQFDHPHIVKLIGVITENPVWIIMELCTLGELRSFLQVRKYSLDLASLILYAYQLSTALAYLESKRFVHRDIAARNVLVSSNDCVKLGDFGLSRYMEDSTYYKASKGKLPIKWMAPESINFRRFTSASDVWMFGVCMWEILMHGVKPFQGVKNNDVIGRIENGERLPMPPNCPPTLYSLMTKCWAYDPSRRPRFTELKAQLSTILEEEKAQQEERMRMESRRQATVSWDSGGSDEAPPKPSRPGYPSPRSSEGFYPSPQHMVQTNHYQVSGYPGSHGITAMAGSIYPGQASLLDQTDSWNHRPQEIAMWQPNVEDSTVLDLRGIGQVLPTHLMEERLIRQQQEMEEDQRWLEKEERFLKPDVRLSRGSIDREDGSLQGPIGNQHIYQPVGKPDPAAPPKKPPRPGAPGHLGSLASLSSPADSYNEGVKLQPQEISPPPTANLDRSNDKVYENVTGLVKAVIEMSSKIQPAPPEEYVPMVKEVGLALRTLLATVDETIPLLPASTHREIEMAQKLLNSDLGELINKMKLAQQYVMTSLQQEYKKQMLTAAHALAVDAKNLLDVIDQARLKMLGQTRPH
# Chain of Tyrosine-protein kinase receptor UFO (Homo sapiens) (P30530 whole entry): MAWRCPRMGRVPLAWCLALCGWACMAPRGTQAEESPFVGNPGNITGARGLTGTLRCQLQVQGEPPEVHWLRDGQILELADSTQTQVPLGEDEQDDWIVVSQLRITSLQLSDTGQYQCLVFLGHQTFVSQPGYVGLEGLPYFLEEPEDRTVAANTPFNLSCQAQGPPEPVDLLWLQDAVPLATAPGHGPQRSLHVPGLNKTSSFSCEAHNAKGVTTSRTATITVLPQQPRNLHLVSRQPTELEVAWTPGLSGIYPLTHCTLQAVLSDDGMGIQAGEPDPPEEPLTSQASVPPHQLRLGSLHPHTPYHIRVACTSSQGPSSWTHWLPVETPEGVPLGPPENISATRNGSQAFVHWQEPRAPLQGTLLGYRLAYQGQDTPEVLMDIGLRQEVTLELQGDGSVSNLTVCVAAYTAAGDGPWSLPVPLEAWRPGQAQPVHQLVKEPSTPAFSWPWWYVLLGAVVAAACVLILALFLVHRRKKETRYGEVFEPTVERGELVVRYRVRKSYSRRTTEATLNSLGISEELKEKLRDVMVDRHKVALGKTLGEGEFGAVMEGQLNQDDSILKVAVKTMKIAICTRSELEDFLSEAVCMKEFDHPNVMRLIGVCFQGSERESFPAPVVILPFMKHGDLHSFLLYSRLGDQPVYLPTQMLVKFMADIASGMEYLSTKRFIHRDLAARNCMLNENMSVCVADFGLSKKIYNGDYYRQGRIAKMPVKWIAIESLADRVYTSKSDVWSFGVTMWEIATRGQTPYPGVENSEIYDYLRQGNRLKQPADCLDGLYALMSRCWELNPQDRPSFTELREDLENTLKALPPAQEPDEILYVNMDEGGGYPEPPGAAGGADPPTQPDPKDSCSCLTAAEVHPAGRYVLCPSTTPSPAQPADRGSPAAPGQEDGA
# Chain of Protein-tyrosine kinase 2-beta (Homo sapiens) (Q14289 whole entry, looked up, the tested form may be a part): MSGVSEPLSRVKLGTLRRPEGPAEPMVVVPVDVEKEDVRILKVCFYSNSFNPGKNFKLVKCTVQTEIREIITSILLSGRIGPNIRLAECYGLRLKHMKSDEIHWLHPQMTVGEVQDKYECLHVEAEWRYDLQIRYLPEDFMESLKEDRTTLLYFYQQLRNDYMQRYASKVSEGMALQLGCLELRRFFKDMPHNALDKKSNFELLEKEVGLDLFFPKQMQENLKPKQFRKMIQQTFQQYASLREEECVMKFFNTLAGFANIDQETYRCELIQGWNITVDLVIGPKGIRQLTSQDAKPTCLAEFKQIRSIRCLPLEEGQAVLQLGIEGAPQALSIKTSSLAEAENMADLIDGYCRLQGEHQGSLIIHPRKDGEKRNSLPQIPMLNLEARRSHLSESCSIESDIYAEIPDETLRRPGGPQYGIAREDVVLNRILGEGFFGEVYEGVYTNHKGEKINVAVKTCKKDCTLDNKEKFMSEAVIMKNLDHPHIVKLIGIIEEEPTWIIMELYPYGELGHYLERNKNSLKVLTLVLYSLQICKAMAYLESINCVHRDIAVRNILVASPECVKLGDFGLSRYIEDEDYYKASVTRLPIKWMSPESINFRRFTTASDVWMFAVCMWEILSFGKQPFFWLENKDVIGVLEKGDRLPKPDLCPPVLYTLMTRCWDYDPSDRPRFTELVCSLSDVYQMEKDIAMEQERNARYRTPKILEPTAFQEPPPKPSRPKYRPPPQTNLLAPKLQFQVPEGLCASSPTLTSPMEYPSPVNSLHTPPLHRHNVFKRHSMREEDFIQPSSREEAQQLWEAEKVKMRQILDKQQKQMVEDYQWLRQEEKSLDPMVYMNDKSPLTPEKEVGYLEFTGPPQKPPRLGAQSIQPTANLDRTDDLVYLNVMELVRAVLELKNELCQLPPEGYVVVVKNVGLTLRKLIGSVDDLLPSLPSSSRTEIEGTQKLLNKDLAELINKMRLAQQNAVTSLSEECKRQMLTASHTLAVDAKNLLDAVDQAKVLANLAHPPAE
# Chain of Tyrosine-protein kinase BTK (Homo sapiens) (Q06187 whole entry, the tested form may be a part): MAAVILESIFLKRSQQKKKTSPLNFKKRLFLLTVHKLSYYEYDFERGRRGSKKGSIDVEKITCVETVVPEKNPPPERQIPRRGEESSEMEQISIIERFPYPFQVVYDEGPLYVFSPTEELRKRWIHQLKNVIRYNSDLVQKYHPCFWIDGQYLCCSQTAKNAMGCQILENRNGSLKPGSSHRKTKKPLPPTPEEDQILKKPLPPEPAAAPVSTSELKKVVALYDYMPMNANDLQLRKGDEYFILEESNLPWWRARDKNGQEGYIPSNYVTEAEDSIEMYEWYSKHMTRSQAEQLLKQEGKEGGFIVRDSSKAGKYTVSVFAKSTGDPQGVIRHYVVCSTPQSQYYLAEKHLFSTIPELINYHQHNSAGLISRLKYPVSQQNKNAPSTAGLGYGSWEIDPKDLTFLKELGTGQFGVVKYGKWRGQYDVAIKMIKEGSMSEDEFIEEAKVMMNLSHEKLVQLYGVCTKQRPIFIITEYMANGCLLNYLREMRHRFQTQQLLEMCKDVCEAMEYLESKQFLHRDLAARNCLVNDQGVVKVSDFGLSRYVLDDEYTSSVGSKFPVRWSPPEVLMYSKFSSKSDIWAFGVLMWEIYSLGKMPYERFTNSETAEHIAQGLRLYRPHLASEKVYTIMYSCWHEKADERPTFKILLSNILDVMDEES
structure (smiles),measurement,setting,value
CCOP(=O)(CCCOc1ccc(Nc2ncc([N+](=O)[O-])c(Nc3ccccc3C(=O)NC)n2)cc1)N1CCOCC1 (stereo unspecified),inhibition,[1],60%
same,viability at 8 µM,[2],16.8%
same,Activity,[3],40.06%
same,Activity,[4],16.6%
same,inhibition,[5],22%
same,viability at 4 µM,[6],61.6%
same,Activity,[7],37.82%
same,viability at 4 µM,[8],88.5%
same,viability at 8 µM,[9],18.1%
same,viability at 0.5 µM,[10],94.4%
same,viability at 8 µM,[11],87.3%
same,IC50,[12],0.57 µM
same,viability at 4 µM,[13],40.8%
same,Activity,[14],16.54%
same,inhibition,[15],33%
same,inhibition,[16],71%
same,Activity,[17],21%
same,viability at 0.5 µM,[18],97.4%
same,Activity,[19],40.3%
same,inhibition,[20],48%
same,Activity,[21],3.3%
same,inhibition,[22],92%
same,Activity,[23],13%
same,Activity,[24],20.7%
same,viability at 4 µM,[25],47.7%
same,IC50,[26],1.66 µM
